Where “and” joins values, the source holds several entries; their conditions need not be identical. Equal values may be shown once.
Tested on: Fibroblast
Test: Multiplex assay against human fibroblast
Format: toxicity, cell-based
Conditions: number of replicates 2
Summary of the method: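 At seeding, live cells were stained with Hoechst33342, BioTracker Green Microtubule Cytoskeleton Dye, MitoTracker Red and Annexin V Alexa Fluor 680. After compound addition they were imaged on a CQ1 microscope at 37°C and 5% CO2, and CellPathfinder machine-learning gating sorted them into Hoechst high-intensity objects or normal cells, with normal cells further split into healthy, pyknosed or fragmented nuclei and pyknosed cells into mitotic or apoptotic. Tubulin, mitochondrial-mass and membrane-permeability phenotypes are given as per cents of cells with healthy nuclei.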

[1] = 12 h, 1 µM, compound concentration 1 uM
[2] = 12 h, 10 µM, compound concentration 10 uM
[3] = 24 h, 1 µM, compound concentration 1 uM
[4] = 24 h, 10 µM, compound concentration 10 uM
[5] = 48 h, 1 µM, compound concentration 1 uM
[6] = 48 h, 10 µM, compound concentration 10 uM

CCN(CC)C/C=C/C(=O)Nc1cc2c(Nc3ccc(F)c(Cl)c3)ncnc2cc1OCC1CC1
Population Apoptotic (%) [1]: 48% and 35%
Population Fragmented Nuclei (%) [1]: 14% and 17%
Population Healthy Nuclei (%) [1]: 62% and 55%
Population Hoechst High Intensity Objects (%) [1]: 0%
Population Membrane Permeable-Phenotype (%) [1]: 10% and 15%
Population Mitochondria Different-Phenotype (%) [1]: 2% and 4%
Population Mitotic Cells (%) [1]: 51% and 65%
Population Normal (%) [1]: 100%
Population Pyknosed Nuclei (%) [1]: 22% and 26%
Population Tubulin-Different-Phenotype (%) [1]: 61% and 56%
Total Cell Count [1]: 189 and 225
Population Apoptotic (%) [2]: 63% and 58%
Population Fragmented Nuclei (%) [2]: 19% and 20%
Population Healthy Nuclei (%) [2]: 47% and 51%
Population Hoechst High Intensity Objects (%) [2]: 0%
Population Membrane Permeable-Phenotype (%) [2]: 25% and 20%
Population Mitotic Cells (%) [2]: 36% and 41%
Population Normal (%) [2]: 100%
Population Pyknosed Nuclei (%) [2]: 33% and 27%
Population Tubulin-Different-Phenotype (%) [2]: 92% and 87%
Total Cell Count [2]: 209 and 264
Population Apoptotic (%) [3]: 52% and 62%
Population Fragmented Nuclei (%) [3]: 17% and 20%
Population Healthy Nuclei (%) [3]: 60% and 64%
Population Hoechst High Intensity Objects (%) [3]: 1% and 0%
Population Membrane Permeable-Phenotype (%) [3]: 2% and 4%
Population Mitochondria Different-Phenotype (%) [3]: 7% and 12%
Population Mitotic Cells (%) [3]: 47% and 37%
Population Normal (%) [3]: 98% and 100%
Population Pyknosed Nuclei (%) [3]: 22% and 15%
Population Tubulin-Different-Phenotype (%) [3]: 75% and 62%
Total Cell Count [3]: 192 and 231
Population Apoptotic (%) [4]: 91% and 85%
Population Fragmented Nuclei (%) [4]: 13% and 8%
Population Healthy Nuclei (%) [4]: 13% and 19%
Population Hoechst High Intensity Objects (%) [4]: 0%
Population Membrane Permeable-Phenotype (%) [4]: 14% and 16%
Population Mitochondria Different-Phenotype (%) [4]: 71% and 56%
Population Mitotic Cells (%) [4]: 8% and 14%
Population Normal (%) [4]: 99%
Population Pyknosed Nuclei (%) [4]: 72% and 71%
Population Tubulin-Different-Phenotype (%) [4]: 95% and 89%
Total Cell Count [4]: 154 and 190
Population Apoptotic (%) [5]: 73% and 53%
Population Fragmented Nuclei (%) [5]: 28% and 25%
Population Healthy Nuclei (%) [5]: 59% and 63%
Population Hoechst High Intensity Objects (%) [5]: 0%
Population Membrane Permeable-Phenotype (%) [5]: 3% and 1%
Population Mitochondria Different-Phenotype (%) [5]: 10% and 8%
Population Mitotic Cells (%) [5]: 26% and 46%
Population Normal (%) [5]: 100% and 99%
Population Pyknosed Nuclei (%) [5]: 12% and 11%
Population Tubulin-Different-Phenotype (%) [5]: 68% and 45%
Total Cell Count [5]: 210 and 233
Population Apoptotic (%) [6]: 92% and 94%
Population Fragmented Nuclei (%) [6]: 22% and 28%
Population Healthy Nuclei (%) [6]: 10% and 21%
Population Hoechst High Intensity Objects (%) [6]: 0%
Population Membrane Permeable-Phenotype (%) [6]: 41% and 38%
Population Mitochondria Different-Phenotype (%) [6]: 29% and 19%
Population Mitotic Cells (%) [6]: 7% and 5%
Population Normal (%) [6]: 100%
Population Pyknosed Nuclei (%) [6]: 67% and 49%
Population Tubulin-Different-Phenotype (%) [6]: 47% and 93%
Total Cell Count [6]: 168 and 145

COc1ccc2cc(S(=O)(=O)N[C@H](CC(=O)N[C@H](Cc3ccc(CN4[C@H](C)CCC[C@@H]4C)cc3)C(=O)N(C)C(C)C)c3ccc4c(c3)OCO4)ccc2c1.Cl
Population Apoptotic (%) [1]: 31% and 54%
Population Fragmented Nuclei (%) [1]: 17% and 21%
Population Healthy Nuclei (%) [1]: 61% and 62%
Population Hoechst High Intensity Objects (%) [1]: 0%
Population Membrane Permeable-Phenotype (%) [1]: 6% and 11%
Population Mitochondria Different-Phenotype (%) [1]: 2% and 1%
Population Mitotic Cells (%) [1]: 68% and 45%
Population Normal (%) [1]: 100%
Population Pyknosed Nuclei (%) [1]: 20% and 16%
Population Tubulin-Different-Phenotype (%) [1]: 66% and 52%
Total Cell Count [1]: 155 and 275
Population Apoptotic (%) [2]: 57% and 44%
Population Fragmented Nuclei (%) [2]: 26% and 14%
Population Healthy Nuclei (%) [2]: 52% and 66%
Population Hoechst High Intensity Objects (%) [2]: 0%
Population Membrane Permeable-Phenotype (%) [2]: 20% and 17%
Population Mitochondria Different-Phenotype (%) [2]: 21% and 16%
Population Mitotic Cells (%) [2]: 42% and 55%
Population Normal (%) [2]: 99%
Population Pyknosed Nuclei (%) [2]: 20% and 19%
Population Tubulin-Different-Phenotype (%) [2]: 97% and 84%
Total Cell Count [2]: 160 and 258
Population Apoptotic (%) [3]: 43% and 66%
Population Fragmented Nuclei (%) [3]: 25% and 28%
Population Healthy Nuclei (%) [3]: 61% and 59%
Population Hoechst High Intensity Objects (%) [3]: 0%
Population Membrane Permeable-Phenotype (%) [3]: 0% and 5%
Population Mitochondria Different-Phenotype (%) [3]: 12% and 10%
Population Mitotic Cells (%) [3]: 56% and 33%
Population Normal (%) [3]: 100%
Population Pyknosed Nuclei (%) [3]: 13% and 12%
Population Tubulin-Different-Phenotype (%) [3]: 64% and 56%
Total Cell Count [3]: 171 and 286
Population Apoptotic (%) [4]: 80%
Population Fragmented Nuclei (%) [4]: 20% and 16%
Population Healthy Nuclei (%) [4]: 56% and 57%
Population Hoechst High Intensity Objects (%) [4]: 1% and 0%
Population Membrane Permeable-Phenotype (%) [4]: 14% and 7%
Population Mitochondria Different-Phenotype (%) [4]: 42% and 56%
Population Mitotic Cells (%) [4]: 19% and 20%
Population Normal (%) [4]: 98% and 99%
Population Pyknosed Nuclei (%) [4]: 23% and 25%
Population Tubulin-Different-Phenotype (%) [4]: 93% and 92%
Total Cell Count [4]: 159 and 220
Population Apoptotic (%) [5]: 77% and 72%
Population Fragmented Nuclei (%) [5]: 36% and 29%
Population Healthy Nuclei (%) [5]: 53% and 64%
Population Hoechst High Intensity Objects (%) [5]: 0%
Population Membrane Permeable-Phenotype (%) [5]: 2% and 3%
Population Mitochondria Different-Phenotype (%) [5]: 9% and 7%
Population Mitotic Cells (%) [5]: 22% and 27%
Population Normal (%) [5]: 99% and 100%
Population Pyknosed Nuclei (%) [5]: 9% and 5%
Population Tubulin-Different-Phenotype (%) [5]: 28% and 50%
Total Cell Count [5]: 326 and 194
Population Apoptotic (%) [6]: 88% and 86%
Population Fragmented Nuclei (%) [6]: 24% and 18%
Population Healthy Nuclei (%) [6]: 62% and 65%
Population Hoechst High Intensity Objects (%) [6]: 5% and 9%
Population Membrane Permeable-Phenotype (%) [6]: 8% and 10%
Population Mitochondria Different-Phenotype (%) [6]: 46% and 55%
Population Mitotic Cells (%) [6]: 11% and 13%
Population Normal (%) [6]: 94% and 90%
Population Pyknosed Nuclei (%) [6]: 12% and 15%
Population Tubulin-Different-Phenotype (%) [6]: 87% and 83%
Total Cell Count [6]: 138 and 202

From ChEMBL document CHEMBL5303300, “EUbOPEN Chemogenomics Library - Multiplex” (2023)
